HIV Rev-RRE inh = inhibitors of HIV-1 Rev-RRE RNA interaction | P05866 | Rev peptide-RRE RNA binding, FRET | inhibition, % at 8 µM | 97,000 tested, 0.79% active | AID 704;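 active = inhibition above the screen-wide mean plus 3 SD, cut at about 35% in these data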;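 note: 0% = median DMSO wells and 100% = median Neomycin B control wells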
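Test system – labelled RRE RNA duplex and labelled Rev peptide · Signal – fluorescein-to-Cy5 FRET, 480 nm excitation · Evaluation – % inhibition of FRET ratio versus controls · Benchmarks – DMSO low control, neomycin B high control · Incubation – 5 min RNA-compound premix plus 15 min binding step, 25 °C · Medium – HEPES pH 7.5 salt buffer with EDTA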
CYP2C9 inh = inhibitors of human CYP2C9 | P11712 | CYP2C9 Supersomes, luciferin-H conversion, luminescence | inhibition, % at 5 µM | 96,000 tested, 20% active;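 active = blocking of liver enzyme CYP2C9 beyond about 50% at 5 µM, limit read from the data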
Target sequence (P11712 whole entry, looked up): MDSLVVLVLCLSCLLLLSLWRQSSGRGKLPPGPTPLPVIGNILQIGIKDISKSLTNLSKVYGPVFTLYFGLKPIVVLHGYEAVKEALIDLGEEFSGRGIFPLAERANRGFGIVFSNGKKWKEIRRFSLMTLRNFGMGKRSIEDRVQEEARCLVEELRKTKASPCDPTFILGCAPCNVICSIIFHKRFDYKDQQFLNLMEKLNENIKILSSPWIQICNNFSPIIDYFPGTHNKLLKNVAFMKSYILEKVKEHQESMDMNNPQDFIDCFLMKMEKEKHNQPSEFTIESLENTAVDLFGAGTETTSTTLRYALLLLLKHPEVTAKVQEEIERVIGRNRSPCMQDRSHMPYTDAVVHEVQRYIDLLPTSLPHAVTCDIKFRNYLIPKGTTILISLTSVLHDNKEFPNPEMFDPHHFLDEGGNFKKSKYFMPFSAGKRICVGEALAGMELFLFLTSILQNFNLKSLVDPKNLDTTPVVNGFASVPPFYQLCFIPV
CYP2C9 activ = increases human cytochrome P450 2C9 activity; recombinant CYP2C9, luciferin-H conversion, luminescence; hits give high values; factor 1 = untreated enzyme, 0 = blocked; activation factor at 5 µM; 96,000 tested, 1.4% active; AID 1024; P11712;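 active = activation factor of 2 or more for CYP2C9 at a 5 µM dose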;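 note: 0 = sulfaphenazole-blocked wells and 1 = vehicle-only wells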
CYP2C19 act = increases human CYP2C19 enzyme activity; P33261; recombinant CYP2C19, luciferin-H EGE luminescence; hits give high values; 0 = fully inhibited enzyme, 1 = untreated enzyme; activation factor at 5 µM; 96,000 tested, under 10 active; AID 1025;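 active = activation factor of at least 2 at 5 µM in the primary screen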;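 note: 0 = wells with 2.5 mM tranylcypromine and 1 = vehicle-only wells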
Cav32 inh = inhibitors of human Cav3.2 T-type calcium channel | Cav3.2-expressing cells, Fluo-4 calcium fluorescence FDSS; hits give low values | O95180 | B-score at 10 µM | 100,000 tested, 4% active | AID 449739;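 active = single-dose well whose peak fluorescence ratio is a statistical outlier from its plate by either plate-standardised score or position-corrected B-score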
CYP2C19 inh = blocks human cytochrome P450 2C19; P33261; CYP2C19 Supersomes, luciferin-H EGE luminescence, 30 min; inhibition, % at 5 µM; 96,000 tested, 21% active;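 active = CYP2C19 inhibition above a set limit at 5 µM in the primary screen, cut at about 50% in these data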;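 note: plate controls were negative control wells for no effect and 2.5 mM tranylcypromine positive control for full effect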
* = called active by the depositor; / = no result given. A selection: hits, their analogues and other compounds. The true share with any hit is near 27%.

SMILES | HIV Rev-RRE inh | CYP2C9 inh | CYP2C9 activ | CYP2C19 act | Cav32 inh | CYP2C19 inh
CCCCN(CCCC)Cc1cc2ccccc2c2c1COC2 | 15.9 | 29.2 | 0.7 | 1 | -0.418 | 4.4
CN(C)S(=O)(=O)c1ccc(NC(=O)Cn2c(-c3ccccc3)noc2=O)cc1 | -2.2 | 95.4* | 0 | 0.2 | -0.415 | 77.6*
CCCCOC1(c2ccccc2)OC(=O)c2ccccc21 (configuration not stated) | 17.8 | 61.2* | 0.4 | 0.4 | -0.808 | 55.0*
O=C(Nc1nc2c(s1)CCc1ccccc1-2)c1cccs1 | 9.2 | -7.5 | 1.1 | 0.9 | 0.184 | 8.9
COCCCNS(=O)(=O)c1ccc2c3c(cccc13)C(=O)S2 | 6.1 | / | / | / | -0.466 | /
COC(=O)C1=CN(CCCN2CCCC2=O)C=C(C(=O)OC)C1c1ccccc1C(F)(F)F | -4.9 | 44.6 | 0.6 | 0.9 | 0.802 | 6.8
CC(C)(C)[C@@H]1C=C(C(N)=O)O[C@H](OCCCCO)C1 | / | / | / | / | 0.956 | /
c1ccc(Oc2cc(-c3ccccc3)ncn2)cc1 | -0.5 | 13.3 | 0.9 | 0.3 | 0.992 | 65.9*
CC1=CC(C)(C)N(C(=O)CSc2ncn[nH]2)c2ccc(C)cc21 | -1.4 | 55.4* | 0.4 | 0.1 | 0.0848 | 89.4*
CCOc1ccc(NC(=O)CCn2c(=O)[nH]c3ccsc3c2=O)cc1 | 5.2 | 57.2* | 0.4 | 0.8 | 0.173 | 15.7
Cc1ccc(S(=O)(=O)N(C)c2ccccc2)cc1 | 3.6 | -64.7 | 1.6 | 0.1 | 0.554 | 94.4*
COCCCn1c(SCC(=O)NCc2ccco2)nc2sc3c(c2c1=O)CCC3 | 5.0 | 26.2 | 0.7 | 0.7 | 0.799 | 27.5
CCCC(=O)Nc1nc(C)c(-c2csc(Nc3ccccc3OC)n2)s1 | 1.8 | 66.3* | 0.3 | 0.7 | 0.162 | 32.4
CCOC(=O)C1=NN(C(=O)Nc2ccc(OC)cc2)C2C(=O)N(c3cccc(C(F)(F)F)c3)C(=O)C12 (configuration not stated) | -0.3 | -6.2 | 1.1 | 0.9 | -0.77 | 5.7
O=C(CCc1ccc(S(=O)(=O)NCc2ccccc2)cc1)N1CCN(Cc2ccc3c(c2)OCO3)CC1 | 1.4 | 64.8* | 0.4 | 0.5 | -0.702 | 46.9
CCOC(=O)C1CN(S(=O)(=O)c2ccc(OC)cc2)c2cc(S(=O)(=O)CC)ccc2O1 (configuration not stated) | 2.9 | 58.4* | 0.4 | 0.5 | 1.31 | 50.4*
CC(Nc1nc(N2CCN(S(C)(=O)=O)CC2)nc2ccccc12)c1ccccc1 (configuration not stated) | 18.2 | / | / | / | -3.28 | /
O=C(O)CCCNS(=O)(=O)c1cccc2nsnc12 | 6.0 | 1.0 | 1 | 1.1 | 0.0124 | -6.3
O=C(CN1CCOCC1)NCC12CC3CC(CC(C3)C1)C2 | 6.7 | 2.2 | 1 | 1 | 1.18 | -1.5
COC(=O)CCCC(=O)Nc1ccc(Cl)c(Cl)c1 | 1.8 | / | / | / | 0.0488 | /
CCN(CC)Cc1nc2c(c(=O)[nH]1)C1(CCCC1)Cc1ccccc1-2 | 8.1 | 86.7* | 0.1 | 0.5 | -6.72* | 47.4
Cc1ccc(-n2c3c(c(=O)[nH]c2=O)C(C(F)(F)F)(C(F)(F)F)NC(=O)N3)cc1 | 12.0 | 1.3 | 1 | 1.1 | 1.3 | -8.7
Cc1ncoc1C(=O)Nc1ccccc1-c1ccccc1 | 3.1 | 30.0 | 0.7 | 0.8 | 0.752 | 16.2
CCn1c(COc2cccc(C)c2)nnc1SCC(=O)N1CCCC1 | 6.1 | 2.3 | 1 | 0.9 | -0.0351 | 14.5
COc1ccc(-n2c(N)c(C(=O)NCc3ccco3)c3nc4ccccc4nc32)cc1 | 6.6 | 18.2 | 0.8 | 0.9 | -1.56 | 5.5
COc1ccc(OC)c(C2C(C#N)=C(N)Oc3c2c(C)nn3-c2ccc(C)cc2)c1 (configuration not stated) | 21.0 | 48.4 | 0.5 | 0.9 | 0.115 | 12.8
CC(=O)c1ccc(OCC(O)CN2CCN(CCO)CC2)cc1 (configuration not stated) | 3.0 | 22.7 | 0.8 | 1.1 | 0.999 | -5.9
COCCN1C(=O)c2oc3ccccc3c(=O)c2C1c1cccc(O)c1 (configuration not stated) | 1.9 | 43.1 | 0.6 | 0.4 | 0.465 | 55.4*

Screens as filed in PubChem.
